# Only some compounds are listed: those with a hit (about 2.2% of all), similar ones and a draw of the others.
# Scp-1 inhibitor – blocks human Scp-1 phosphatase activity; Q9GZU7; Recombinant Scp1, phosphopeptide, malachite green phosphate absorbance; inhibition, % at 20 µM; hit rate 0.88% among 340,000; AID 493091;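 active means inhibition above about 50% at 20 µM, limit read from the data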
# Target sequence (Q9GZU7 76-261 limits assumed): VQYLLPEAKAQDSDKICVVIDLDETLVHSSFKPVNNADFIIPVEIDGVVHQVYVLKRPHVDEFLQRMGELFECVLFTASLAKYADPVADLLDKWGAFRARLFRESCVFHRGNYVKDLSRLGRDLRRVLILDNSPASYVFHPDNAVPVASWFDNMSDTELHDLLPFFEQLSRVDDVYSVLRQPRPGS
#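 Material – SCP-1 phosphatase catalytic domain, residues 76-261 · Buffer or medium – Acidic Tris acetate buffer with magnesium and detergent · Also added – Phospho 17-mer peptide substrate · Compound – single 20 µM dose, 1% DMSO · Times – 45 min room-temperature reaction, 5 min colour, 30 min stabiliser · Technique – Phosphate-binding colour reagent, absorbance read at 630 nm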
# STEP block – STEP (human) phosphatase inhibition. P54829. recombinant STEP, OMFP fluorogenic substrate, fluorescence. inhibition, % at 20 µM. hit rate 0.25% among 360,000;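 active means inhibition at 20 µM, scaled per plate between control wells, above about 37%, limit read from the data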
#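 Test system: STEP tyrosine phosphatase / Reagent: OMFP at 25 µM / Doses: 20 µM, 1% DMSO / Read-out: percent inhibition scaled to no-enzyme and uninhibited-enzyme controls, plate-pattern corrected / Detection: FITC-channel fluorescence of OMFP product / Medium: Bis-Tris buffer pH 6.0, 2.5 mM DTT, 0.005% Tween 20 / Schedule: 20 min at room temperature, dark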
# LMPTP block – blocks human LMPTP phosphatase; hit rate 0.22% among 360,000; inhibition, % at 20 µM; recombinant LMPTP-A, OMFP fluorogenic substrate, fluorescence intensity; AID 651560; P24666;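 active means compounds that cut the enzyme signal by at least half of the control window in the single-dose screen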
# Target sequence (P24666 whole entry, looked up): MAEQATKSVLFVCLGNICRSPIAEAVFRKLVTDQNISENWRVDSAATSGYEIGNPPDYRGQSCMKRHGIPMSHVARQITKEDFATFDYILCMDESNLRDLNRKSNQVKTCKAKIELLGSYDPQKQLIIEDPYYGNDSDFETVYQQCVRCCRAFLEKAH
#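 Assay system: LMPTP-A, protein tyrosine phosphatase of low molecular weight / Medium: pH 6.0 Bis-Tris buffer with DTT and Triton X-100 / Schedule: 50 min enzyme reaction at room temperature, protected from light / Measured by: endpoint fluorescence intensity from OMFP dephosphorylation / Read-out basis: % inhibition relative to no-enzyme and uninhibited control wells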
# DNMT1 inh – inhibitors of human DNMT1; hit rate 0.83% among 360,000; DNMT1 molecular beacon, Hinp1I cleavage, fluorescence; inhibition (reported as % activation of signal), % at 10 µM; P26358; AID 588458; in the data active means inhibition above about 50%
# GRK2 aptamer HTS – inhibitors of human GRK2 displacing RNA aptamer. hit rate 0.59% among 330,000. inhibition of aptamer binding, % at 10 µM. AID 488847. P25098. bead flow cytometry, FAM-aptamer displacement from GRK2;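 active means inhibition of aptamer binding above 40%, roughly 3 SD of noise, on plates passing a quality check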;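 further: median bead fluorescence of bound FAM aptamer so fluorescent compounds give negative values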
# SUMO1-SIM PPI – modulators of human SUMO1-mediated protein-protein interactions. AID 602429. SUMO1 binding to a labelled peptide, TR-FRET, 1 h. hit rate 0.33% among 360,000. inhibition, % at 20 µM; in the data active means inhibition above about 37%
# Target sequence (P63165 whole entry, looked up): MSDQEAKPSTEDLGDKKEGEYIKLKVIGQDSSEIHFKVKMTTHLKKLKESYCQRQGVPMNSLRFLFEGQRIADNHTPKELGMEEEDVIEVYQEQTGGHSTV
# GRK2 CP1 – confirmation of human GRK2 inhibitors displacing RNA aptamer; shares compounds with GRK2 aptamer HTS; bead-bound GRK2, FAM-aptamer displacement, flow cytometry; aptamer displacement, % at 10 µM; hit rate 4% among 2,000;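 active means aptamer displacement above 40%, near three times the noise of non-fluorescent compounds, on plates passing quality checks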;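 further: negative values mostly reflect intrinsic compound fluorescence rather than true enhancement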
# Aptamer quench SP – aptamer fluorescence quenching in GRK2 counter-screen. shares compounds with GRK2 aptamer HTS. Carboxyfluorescein RNA aptamer on beads, flow cytometry quenching; stronger effect = lower value. fluorescence response (% of DMSO), % at 10 µM. 2,000 tested, under 10 active. AID 504580;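 active means compounds that quench the bead-bound fluorescent RNA probe, cutting fluorescence to under half of the solvent control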;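 further: counterscreen run without GRK2 so only probe quenching by compound is measured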
# GRK2 CP2 – human GRK2 inhibition confirmation, cherry pick 2; shares compounds with GRK2 aptamer HTS; bead-bound GRK2, FAM-aptamer displacement, flow cytometry; inhibition of aptamer binding, % at 10 µM; 360 tested, under 10 active; AID 504782;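 active means inhibition of aptamer binding above 40%, about triple the noise seen with nonglowing compounds, on plates passing quality control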;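 further: negative values mostly come from compounds that fluoresce themselves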
# FAM quench SP – quenches fluorescent RNA aptamer, GRK2 hit artifact. shares compounds with GRK2 aptamer HTS. fluorescence response vs DMSO, % at 10 µM. 360 tested, under 10 active. carboxyfluorescein RNA aptamer beads, flow cytometry quenching; stronger effect = lower value;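 active means response vs DMSO under 50%, meaning signal dropped by over half, treated as fluorescence quencher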;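 further: labelled aptamer on streptavidin beads without GRK2 as a quench counter-screen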
# A number is an active result; - = inactive; . = not tested or not shown.
SMILES,Scp-1 inhibitor,STEP block,LMPTP block,DNMT1 inh,GRK2 aptamer HTS,SUMO1-SIM PPI,GRK2 CP1,Aptamer quench SP,others
Cc1ccc(NC(=O)CN2C(=O)S/C(=C\c3ccc(-c4cccc(C(=O)O)c4C)o3)C2=O)cc1,.,.,.,.,-,.,.,.,
COc1ccc(C(=O)Nc2cccc(-c3ccc(N4CCOCC4)nn3)c2)cc1,-,-,-,-,-,-,-,-,
O=C1NC(=O)C2C3OC(C(Br)C3Br)C12 (stereo unspecified),.,-,-,-,.,-,.,.,
COc1ccc(Cc2cc(NCc3ccccc3)c3ncn(C(C)C)c3c2)cc1,-,-,-,-,97,-,.,.,GRK2 CP2=-;FAM quench SP=-
Cn1c(=O)n(CCc2ccccc2)c(=O)c2c1ncn2Cc1ccccc1,-,-,-,-,74,-,-,-,
Cn1ccc2cc3c(cc21)CCN3C(=O)Nc1cccnc1,-,-,-,-,57.0,-,-,-,
NNC(=O)c1ccccc1-n1cccc1,-,-,-,-,-,-,.,.,GRK2 CP2=-;FAM quench SP=-
C=CCN1C(=O)/C(=C/c2ccc(-c3ccc(F)cc3)o2)SC1=S,-,-,-,-,43,-,-,-,
CCOc1cc(N2CCOCC2)c(OCC)cc1NC(=O)c1ccc(OC)cc1,-,-,-,-,-,-,.,.,
Cc1cc(NC(=O)CSc2ncnc3sccc23)no1,-,-,-,-,-,-,.,.,
O=C(CCC1CCCN(C(=O)CCN2CCCCC2=O)C1)NCc1ccccc1F (stereo unspecified),-,-,-,-,-,-,-,-,
NC(=O)Cc1ccc(C(=O)c2ccc(F)cc2)s1,-,-,-,-,-,-,.,.,
CCC(C)CNC(=O)c1[nH]c(C(F)(F)F)nc1-c1ccccc1 (stereo unspecified),.,-,-,-,.,-,.,.,
O=C(NCC1CCCO1)c1cn(Cc2ccccc2)nc1-c1ccc(Cl)cc1 (stereo unspecified),-,-,-,-,45,-,-,-,
O=C(CSc1nnc(Nc2ccccc2F)s1)NC1CCS(=O)(=O)C1 (stereo unspecified),-,-,-,-,-,-,.,.,
O=C1CC(=O)N(Cc2ccco2)C(=S)N1,93,83,51,111,68,69,-,-,
Cc1c(NC(=O)CC(=O)Nc2c(C)n(C)n(-c3ccccc3)c2=O)c(=O)n(-c2ccccc2)n1C,-,-,-,-,-,-,.,.,
COc1cc(/C=C2\SC(=S)N(CCC(=O)Nc3ccc(O)cc3)C2=O)cc(OC)c1OC,-,-,-,-,-,-,.,.,
COc1cccc(/C=N/NC(=O)CC2C(=O)NN=C2C)c1O (stereo unspecified),-,-,-,-,66,-,-,-,
CN(C)C(CNC(=O)C1CCCN(C(=O)c2ccc(Cl)cc2)C1)c1ccco1 (stereo unspecified),-,-,-,-,68,-,-,-,
CCC1Sc2ccc(S(=O)(=O)CCC(=O)Nc3ccccc3Cl)cc2NC1=O (stereo unspecified),-,-,-,-,-,-,.,.,GRK2 CP2=-;FAM quench SP=-
CC(=O)Nc1ccccc1C(=O)C(=O)Nc1cccc(C(=O)NCc2ccc(C)cc2)c1,.,.,.,.,-,.,.,.,
CCOc1cccc(/C(O)=C2/C(=O)C(=O)N(CCOC)C2c2ccco2)c1 (stereo unspecified),-,-,-,-,47.0,-,-,-,
CCOc1ncccc1C(=O)OCC(=O)Nc1ccc2c(c1)CCC2,-,-,-,-,-,-,-,-,
Cc1ccccc1S(=O)(=O)NC(=O)C1(C)CCN1C(=O)CC(c1ccccc1)c1ccccc1 (stereo unspecified),.,-,-,-,.,-,.,.,
SMILES,Scp-1 inhibitor,STEP block,LMPTP block,DNMT1 inh,GRK2 aptamer HTS,SUMO1-SIM PPI,GRK2 CP1,Aptamer quench SP,others
CCC(C)NC(=O)Cn1cnc2sc(C)cc2c1=O (stereo unspecified),-,-,-,-,43,-,-,-,
O=C(CNS(=O)(=O)c1ccc(Br)cc1)OCc1cc(=O)n2cc(Br)ccc2n1,.,.,.,.,-,.,.,.,
COc1ccc(-c2nc3ccc(C)cn3c2CC(C)(C)C)cc1OC,.,-,-,-,.,-,.,.,
Cc1ccc(S(=O)(=O)NCCOC(=O)Nc2sc(=S)n(C)c2C)cc1,-,-,-,-,96.0,-,-,-,
CN(C(=O)c1ccc(NC(=O)Cc2ccc(NC(=O)C3CCN(C(=O)C4CCC4)CC3)cc2)cc1)C1CC1,-,-,-,-,69.0,-,-,-,
CC(C(=O)Nc1ccon1)N1C(=O)c2ccccc2S1(=O)=O (stereo unspecified),-,-,-,-,95.0,-,-,-,
CC(C)(C)c1ccc(C(=O)N2CCC(C(=O)NCCC3=CCCCC3)CC2)cc1,-,-,-,-,74.0,-,-,-,
CCc1ccc(NC(=O)/C(C#N)=C\c2ccc(OC)c(C(=O)O)c2)cc1,-,-,-,-,-,-,.,.,
O=C1c2ccccc2C(c2nnnn2-c2ccc3c(c2)OCCO3)N1Cc1cccnc1 (stereo unspecified),.,.,-,.,.,-,.,.,
CNC(=O)c1c[nH]c2ccc(S(=O)(=O)Nc3ccccc3F)cc2c1=O,-,-,-,-,93,-,-,-,
CNC[C@@H]1OCc2ccccc2-c2c(n(C)c3ccccc23)C(=O)N([C@H](C)CO)C[C@@H]1C,.,-,-,-,.,-,.,.,
C=CCn1c(CNC(=O)c2ccco2)nnc1SCC(=O)c1ccccc1,-,-,-,-,80,-,-,-,
CCCCNC(=O)C[C@@H]1C[C@@]2(C(=O)OCC)CCC=C2N(CCC2=CCCCC2)C1=O,.,.,-,.,.,-,.,.,
C/C(Cc1ccccc1)=N\NC(=O)CNC(=O)c1ccc(Br)cc1,-,-,-,-,78.0,-,-,-,
C[C@H](CO)N1C[C@H](C)[C@@H](CN(C)C)Oc2c(NC(=O)c3ccncc3)cccc2C1=O,-,-,-,-,-,-,.,.,
COc1ccc(CN2CCC3CC2c2cc(-c4cccc(C)c4)ccc23)cc1 (stereo unspecified),-,-,-,-,.,-,.,.,
O=C(C1CCN(c2ccc(N3CCOCC3)nn2)CC1)N1CCc2ccccc2C1,-,-,-,-,-,-,-,-,

# Screening data from PubChem.
